In article PMC3698760 (Journal of the American Heart Association: Cardiovascular …, 2013):
“Also recorded” adds a separate entry of the source.

What was measured:
Circular dichroism = type: physicochemical; conditions: CD spectra in water, 200 to 260 nm
How it was run: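 Spectra of peptides and human apoA-I (17.8 to 178 μmol/L) recorded at 25°C in a thermostatted quartz cell with 0.1 mm path length, scanning 200–260 nm. Results expressed as mean residue ellipticity (deg cm² dmol⁻¹).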

[1] = tested on: human monocyte‐derived macrophages; assay: Cellular cholesterol efflux in human monocyte-derived macrophages; type: cell-based; conditions: 20 μg/mL, 4 hours, n=4 to 5
How it was run: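 Human peripheral blood monocyte-derived macrophages isolated by Lymphoprep gradient. Cells were radiolabelled with ³H-cholesterol and kept in serum-free medium containing 0.2% BSA. Efflux to 20 μg/mL acceptor (apoA-I or test peptide) or no acceptor was measured over 4 h.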

ABCA1 = ABCA1 (Homo sapiens, UniProt O95477); assay: Cholesterol efflux in COS-7 cells transiently transfected with human ABCA1 cDNA; type: cell-based; conditions: 20 μg/mL, 4 hours, n=6 to 7
Sequence of ABCA1 (O95477 whole entry): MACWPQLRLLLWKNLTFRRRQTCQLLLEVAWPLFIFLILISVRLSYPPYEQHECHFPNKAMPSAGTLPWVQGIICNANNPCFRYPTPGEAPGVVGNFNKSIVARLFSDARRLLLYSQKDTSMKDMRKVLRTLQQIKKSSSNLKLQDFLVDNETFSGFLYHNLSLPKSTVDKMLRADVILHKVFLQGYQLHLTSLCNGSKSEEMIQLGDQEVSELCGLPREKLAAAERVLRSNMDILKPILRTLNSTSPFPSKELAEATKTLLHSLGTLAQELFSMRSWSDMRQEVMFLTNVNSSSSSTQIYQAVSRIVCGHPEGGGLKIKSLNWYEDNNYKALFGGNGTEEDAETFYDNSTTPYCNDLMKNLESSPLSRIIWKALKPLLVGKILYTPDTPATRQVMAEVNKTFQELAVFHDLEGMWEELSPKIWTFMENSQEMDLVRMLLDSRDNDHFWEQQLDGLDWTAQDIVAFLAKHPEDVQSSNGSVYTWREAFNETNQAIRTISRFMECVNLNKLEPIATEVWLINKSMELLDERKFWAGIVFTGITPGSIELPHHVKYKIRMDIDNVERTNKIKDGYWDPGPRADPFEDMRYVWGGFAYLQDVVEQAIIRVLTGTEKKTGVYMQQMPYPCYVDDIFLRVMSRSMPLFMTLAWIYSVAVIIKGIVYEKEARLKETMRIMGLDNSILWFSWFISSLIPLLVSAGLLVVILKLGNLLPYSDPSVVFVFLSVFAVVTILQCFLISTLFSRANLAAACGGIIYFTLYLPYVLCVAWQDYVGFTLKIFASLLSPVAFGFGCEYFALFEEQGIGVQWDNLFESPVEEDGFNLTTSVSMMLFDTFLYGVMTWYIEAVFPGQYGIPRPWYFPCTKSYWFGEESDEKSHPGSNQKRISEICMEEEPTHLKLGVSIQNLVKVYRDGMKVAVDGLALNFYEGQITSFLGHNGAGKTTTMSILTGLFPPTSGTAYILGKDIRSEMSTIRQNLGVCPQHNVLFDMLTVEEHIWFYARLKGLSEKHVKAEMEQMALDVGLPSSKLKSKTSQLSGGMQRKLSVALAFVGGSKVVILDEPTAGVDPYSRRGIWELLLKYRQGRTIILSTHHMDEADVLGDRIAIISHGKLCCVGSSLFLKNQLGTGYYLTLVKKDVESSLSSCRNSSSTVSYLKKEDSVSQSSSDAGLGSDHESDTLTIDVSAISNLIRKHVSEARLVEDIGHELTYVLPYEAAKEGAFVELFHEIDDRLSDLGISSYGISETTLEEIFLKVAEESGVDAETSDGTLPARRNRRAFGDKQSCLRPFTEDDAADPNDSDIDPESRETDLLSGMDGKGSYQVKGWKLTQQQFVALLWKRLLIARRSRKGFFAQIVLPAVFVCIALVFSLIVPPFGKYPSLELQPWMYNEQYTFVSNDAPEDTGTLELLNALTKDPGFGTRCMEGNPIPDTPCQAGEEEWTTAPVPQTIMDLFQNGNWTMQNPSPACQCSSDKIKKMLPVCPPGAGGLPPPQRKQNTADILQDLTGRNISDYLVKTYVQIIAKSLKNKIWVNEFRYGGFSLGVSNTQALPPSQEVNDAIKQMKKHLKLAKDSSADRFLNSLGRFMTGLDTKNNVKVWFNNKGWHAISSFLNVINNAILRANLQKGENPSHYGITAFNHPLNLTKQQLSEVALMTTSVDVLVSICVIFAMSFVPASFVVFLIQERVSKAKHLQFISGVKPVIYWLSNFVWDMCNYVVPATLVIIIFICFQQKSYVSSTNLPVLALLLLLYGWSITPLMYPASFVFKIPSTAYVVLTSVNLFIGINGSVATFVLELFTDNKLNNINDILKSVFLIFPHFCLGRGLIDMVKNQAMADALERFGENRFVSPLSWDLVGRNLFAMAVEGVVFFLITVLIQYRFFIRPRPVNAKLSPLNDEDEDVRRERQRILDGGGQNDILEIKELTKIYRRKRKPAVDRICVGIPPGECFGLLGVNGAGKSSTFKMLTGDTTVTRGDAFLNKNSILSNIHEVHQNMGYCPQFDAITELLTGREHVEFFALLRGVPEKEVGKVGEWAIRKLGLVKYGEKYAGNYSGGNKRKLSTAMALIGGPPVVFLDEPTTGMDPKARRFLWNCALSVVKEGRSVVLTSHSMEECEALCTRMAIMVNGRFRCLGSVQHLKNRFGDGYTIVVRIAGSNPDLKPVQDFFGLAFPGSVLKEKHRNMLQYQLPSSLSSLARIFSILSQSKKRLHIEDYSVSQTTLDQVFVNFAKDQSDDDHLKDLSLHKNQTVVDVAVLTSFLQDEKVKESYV
How it was run: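 COS‑7 cells were kept in DMEM with 10% FBS and antibiotics and seeded at 80–90% confluence. They were transfected by lipofection with human ABCA1 cDNA in pcDNA3.1 (with ABCG1 in pEdsRed‑N1), or with mock vector. Cells were then ³H‑cholesterol labelled, and efflux was measured in serum‑free medium with 0.2% BSA.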

[2] = tested on: monocyte‐derived macrophages from an ABCA1‐deficient Tangier disease patient; type: cell-based, human; conditions: 20 μg/mL, 4 hours, n=4
How it was run: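 Peripheral blood monocyte‑derived macrophages came from a healthy volunteer and a Tangier disease patient, with ethics approval and written consent. Cells were isolated by Lymphoprep density separation and labelled with ³H‑cholesterol. Efflux was run in serum‑free 0.2% BSA medium with or without 20 μg/mL human apoA‑I or test peptide for 4 h. n=4; mean±SD.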

[3] = human whole plasma, 60 minutes at 37°C; FAMP5 0.2 to 2.0 mg/mL, ACD-FAMP5 2.0 mg/mL
How it was run: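 Human whole plasma was incubated with saline, test peptide (0.2 to 2.0 mg/mL) or acridone-labelled peptide (2.0 mg/mL) for 60 min at 37°C. Samples were run on agarose gel electrophoresis with cholesterol staining, transferred to PVDF and immunoblotted with goat anti-human apoA-I antibody. The fluorescent label was visualized on the gel under UV light.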

[4] = tested on: apoE−/− mice fed a high‐fat diet; assay: Aortic atherosclerotic lesion formation, 16-week treatment; type: in vivo; conditions: high-dose 50 mg/kg i.p. 3 times per week, 16 weeks; Oil Red O; mean±SD; P<0.01 vs scrambled
How it was run: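 Male apoE−/− mice, bought at six weeks, fed a high-fat diet (0.5% cholesterol, 10% fat) and dosed i.p. 3 times per week for 16 weeks: test peptide at 10 or 50 mg/kg per day, or scrambled peptide. Whole aortas were then stained with Oil Red O. Lesion area was scored by image analysis as percentage of aorta from ascending aorta to abdominal bifurcation.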

α‐helical conformation (CD spectra) (Circular dichroism): formed strong α‐helical conformations
cholesterol efflux after transient transfection with ABCA1 cDNA vs mock (ABCA1): significantly upregulated
Substance: H-ALEHLFTLYEKALKALEDLLKKLL-OH [FAMP5]
cholesterol efflux [1]: induced cholesterol efflux significantly more than human apoA‐I
cholesterol efflux in Tangier disease macrophages vs healthy subject [2]: suppressed
conversion of α HDL to pre‐β HDL on agarose gel electrophoresis [3]: shifted the α HDL band to the pre‐β HDL position; also recorded: completely converted α HDL to pre‐β HDL
relative surface area of aortic plaque lesions [4]: 16.2±5.0%
